This is an account of results in ChEMBL document CHEMBL1137382, “Synthesis and structure-activity relationships of carbazole sulfonamides as a novel class of antimitotic agents against solid tumors” (J Med Chem, 2006).

In general, IC50 refers to the midpoint of a concentration-inhibition curve. Low values mean greater potency in that assay, high ones weaker potency in that assay. One may read the LD50 as the dose at which mortality reaches 50%. A lower LD50 goes with greater toxicity. The inhibition in vivo is the drop in the measured response relative to a control, in per cent. Low readings indicate little suppression, high ones strong suppression.

SMILES strings stand for the structures. Active and inactive are the calls of the source. The calls are words filed in the database; no cut-off is given here.

One data set deals with CEM (human). In words: Antiproliferative activity against human CEM cells after 72 hrs.
Data set [1] deals with MCF7. Briefly: Cell cycle arrest in MCF7 cells by accumulation at M phase at 0.22 to 1.1 uM after 24 hrs. In kind it is functional, cell-based. The following applies: Homo sapiens. An outline of the steps: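 MCF-7 cells exposed at 0.22 µM for up to 24 h. Cells trypsin/EDTA-harvested (1.5 × 10⁶), PBS-washed, RNase-treated (0.5 µg/µL final, 37 °C, 30 min), fixed in ice-cold 70% ethanol ≥12 h at 4 °C, and stained with propidium iodide (0.1 µg/µL final, 4 °C, 60 min). ≥10⁴ events analysed by flow cytometry. Mitotic arrest also scored on Giemsa-stained cytospins by chromosome spreading.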

Data set [2] concerns MCF7. In words: Antiproliferative activity against human MCF7 cells after 72 hrs. It is filed as functional, cell-based. The conditions noted are these: MCF7, 72 h. An outline of the steps: (§1)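 Cells grown in RPMI-1640 with 10% heat-inactivated FCS, penicillin and streptomycin, 5% CO2, 37 °C, used in exponential growth. 5 × 10⁴ cells per well exposed to compound at 0–10 µM for 72 h at 37 °C. IC50 (concentration killing 50% of cells versus untreated controls) determined in duplicate by nonlinear regression.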

Data set [3] concerns Bel-7402. Briefly: Antiproliferative activity against human Bel7402 cells after 72 hrs. It is filed as functional, cell-based. The following applies: Bel-7402, 72 h. A digest of the protocol:
as §1

Data set [4] in a line: Antiproliferative activity against human DND1 cells after 72 hrs. It is filed as functional, cell-based. The conditions noted are these: DND1, 72 h. An outline of the steps: as §1
The test system of a further data set is MOLT-3. Briefly: Antiproliferative activity against human Molt3 cells after 72 hrs. It is filed as functional, cell-based. The conditions noted are these: MOLT-3, 72 h. An outline of the steps: as §1
For the next data set, the system named is DU-145. In words: Antiproliferative activity against human DU145 cells after 72 hrs. It is filed as functional, cell-based. The conditions noted are these: DU-145, 72 h. An outline of the steps: as §1
The test system of data set [5] is MCF7. In words: Induction of apoptosis in human MCF7 cell line assessed as increase in cdc2 expression upto 48 hrs. It is filed as functional, cell-based. An outline of the steps:
(§2)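 MCF-7 cells treated at 0.022–2.2 µM, or at 0.22 µM for 0–48 h. Lysed on ice in Tris/NaCl/NP-40/PMSF/aprotinin buffer and protein measured by Bradford. Blots blocked in 5% milk/TBST and probed with monoclonal antibodies to bcl-2, p53, cdc-2 and cyclin B1, then HRP anti-mouse. Signals detected by ECL on film.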

The subject of another data set is PC-3. In words: Antiproliferative activity against human PC3 cells after 72 hrs. It is filed as functional, cell-based. The following applies: PC-3, 72 h. A digest of the protocol:
as §1

A short description of data set [6]: Toxicity ip dosed mouse. In kind it is organism-based. The conditions noted are these: in vivo.
The test system of data set [7] is MCF7. In words: Reduction in tumor volume of human MCF7 cell xenografted in nude mice at 100 mg/kg, ip. It is filed as functional. The conditions noted are these: Mus musculus, route intraperitoneal. An outline of the steps: (§3)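 Female nude mice carry sc xenografts (MCF-7, 8 × 10⁶ cells, after sc estrogen 0.25 mg/mouse 24 h before; or Bel-7402). At 90–120 mm³, mice were randomised into groups of five. Dosing ip q2d for 5–6 weeks, 100 mg/kg for MCF-7 and 60 mg/kg for Bel-7402, with a solvent control. Tumor volume from caliper width and length, mean of n = 5.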

Data set [8] relates to MCF7. Briefly: Induction of apoptosis in human MCF7 cell line assessed as increase in P-p53 expression upto 48 hrs. In kind it is functional, cell-based. A digest of the protocol:
as §2

For data set [9], the system named is MCF7. In words: Induction of apoptosis in human MCF7 cell line assessed as increase in cyclin B1 expression upto 48 hrs. In kind it is functional, cell-based. An outline of the steps: as §2
Data set [10] concerns Bel-7402. Briefly: Reduction in tumor volume of human Bel7402 cell xenografted in nude mice at 60 mg/kg, ip. In kind it is functional. The conditions noted are these: Mus musculus, Bel-7402, ip, route intraperitoneal. An outline of the steps:
as §3
Background: Xenograft models place foreign cells or tissue in a host animal.

A further data set relates to DMS-79. Briefly: Antiproliferative activity against human DMS79 cells after 72 hrs. The following applies: DMS-79, 72 h. It is filed as functional, cell-based. A digest of the protocol: as §1

`CCn1c2ccccc2c2cc(S(=O)(=O)Nc3ccc(OC)c(OC)c3)ccc21` gave a concentration for half-maximal inhibition (IC50) in the data set on CEM (human) of 2440 nM.

As for `CCn1c2ccccc2c2cc(S(=O)(=O)Nc3cc(OC)c(OC)c(OC)c3)ccc21`, the result in the data set on MCF7 [1], in the data set with MCF7 [5], in the data set with MCF7 [8] and in the data set with MCF7 [9] was Active. Besides, the concentration for half-maximal inhibition (IC50) with MCF7 [2] came to 89 nM; in the data set on Bel-7402 [3], 201 nM; in [4], 89 nM; in the data set on MOLT-3 it was 20 nM; with DU-145, 603 nM; with PC-3, 201 nM. Further, the concentration for half-maximal inhibition (IC50) was found to be 1900 nM in the data set on DMS-79 and 56 nM in the data set on CEM (human). The median lethal dose (LD50) in [6] was more than 500 mg/kg. This compound also displayed an inhibition in vivo at 100 mg/kg with MCF7 [7] of 75%. In the data set on Bel-7402 [10], this compound came in with an inhibition in vivo at 60 mg/kg of 55%.

The compound `CCn1c2ccccc2c2cc(S(=O)(=O)Nc3cc(C(F)(F)F)cc(C(F)(F)F)c3)ccc21` returned an IC50 in the data set on CEM (human) of more than 10000 nM.

Turning to `COc1cc(OC)c(NS(=O)(=O)c2ccc3c(c2)c2ccccc2n3C)c(OC)c1`, in the data set with CEM (human), the IC50 was 70 nM.

With `CCn1c2ccccc2c2cc(S(=O)(=O)Nc3cc(Cl)c(OC)cc3OC)ccc21`, half-maximal inhibition with CEM (human) (IC50) was put at 67 nM.

Take `COc1cc(NS(=O)(=O)c2ccc3c(c2)c2ccccc2n3C)cc(OC)c1OC`: the half-inhibitory concentration (IC50) with MCF7 [2] came out at 70 nM; in the data set with Bel-7402 [3], 116 nM; in data set [4], 70 nM; in the data set with MOLT-3, 19 nM; with DU-145, 232 nM; in the data set with PC-3, 116 nM. The IC50 worked out at 2090 nM with DMS-79 and 46 nM in the data set on CEM (human).

As for `CCn1c2ccccc2c2cc(S(=O)(=O)Nc3ccc(OC)c(Cl)c3)ccc21`, half-maximal inhibition in the data set with CEM (human) (IC50) was put at 482 nM.

In the data set with CEM (human), `COc1cc(NS(=O)(=O)c2ccc3c(c2)c2ccccc2n3C)c(OC)cc1Cl` registered an IC50 of 46 nM. This IC50 is about 10-fold lower than that of the compound before.

As for `CCn1c2ccccc2c2cc(NS(=O)(=O)c3ccc(OC)c(OC)c3)ccc21`, in the data set on CEM (human), half-maximal inhibition (IC50) was put at 2650 nM.

In the data set on CEM (human), `CCn1c2ccccc2c2cc(NS(=O)(=O)c3ccc(OC)cc3)ccc21` had a half-maximal inhibitory concentration (IC50) of more than 10000 nM.

`COc1cc(NS(=O)(=O)c2ccc3[nH]c4ccccc4c3c2)cc(OC)c1OC` displayed a half-maximal inhibitory concentration (IC50) in the data set on CEM (human) of 606 nM.

Compound `CCn1c2ccccc2c2cc(S(=O)(=O)Nc3ccc(OC)c(N)c3)ccc21` showed an IC50 in the data set with CEM (human) of 2200 nM.

With `CCn1c2ccccc2c2cc(S(=O)(=O)Nc3cc(OC)ccc3OC)ccc21`, the half-inhibitory concentration (IC50) with MCF7 [2] amounted to 98 nM; in the data set on Bel-7402 [3] it was 219 nM; in [4], 195 nM; in the data set with MOLT-3, 49 nM; in the data set on DU-145, 365 nM; with PC-3, 780 nM. This compound also gave a concentration for half-maximal inhibition (IC50) in the data set on CEM (human) of 61 nM.

For the compound `CCn1c2ccccc2c2cc(NS(=O)(=O)c3cc(OC)ccc3OC)ccc21`, in the data set on CEM (human), half-maximal inhibition (IC50) was put at 603 nM.

With `COc1ccc(/C=C\c2cc(OC)c(OC)c(OC)c2)cc1O` [COMBRETASTATIN A4], the IC50 with MCF7 [2] came to 12 nM; in the data set with Bel-7402 [3] it was 10 nM; in [4] it was 2.5 nM; in the data set on MOLT-3, 9.3 nM; with DU-145, 9.3 nM; with PC-3, 2.8 nM. The values for the IC50 in the data set on DMS-79 and in the data set on CEM (human) were 124 nM and 1.9 nM, respectively.

As to `CCn1c2ccccc2c2cc(S(=O)(=O)Nc3ccc(OC)cc3OC)ccc21`, the IC50 with MCF7 [2] stood at 48 nM; in the data set with Bel-7402 [3] it was 96 nM; in data set [4], 120 nM; with MOLT-3 it was 48 nM; in the data set on DU-145, 144 nM; in the data set with PC-3 it was 144 nM. In the data set on CEM (human), this compound returned an IC50 of 57 nM.

As for `CCn1c2ccccc2c2cc(NS(=O)(=O)c3ccc(OC)cc3N)ccc21`, in the data set with CEM (human), the IC50 was more than 10000 nM.

The compound `CCn1c2ccccc2c2cc(S(=O)(=O)Nc3ccc4c(c3)OCO4)ccc21` yielded a half-maximal inhibitory concentration (IC50) in the data set with CEM (human) of 6250 nM.

Compound `CCn1c2ccccc2c2cc(S(=O)(=O)Nc3ccc(F)cc3)ccc21` had an IC50 with CEM (human) of 2170 nM.

`COc1cc([C@@H]2c3cc4c(cc3[C@H](O)[C@H]3COC(=O)[C@H]23)OCO4)cc(OC)c1OC` [PODOFILOX]: the IC50 came out at 15 nM in the data set with MCF7 [2]; 9.1 nM with Bel-7402 [3]; 12 nM in data set [4]; 14 nM in the data set on MOLT-3; 52 nM with DU-145; 10 nM in the data set on PC-3. In addition, the IC50 in the data set on DMS-79 is 23 nM; in the data set on CEM (human) it was 7.2 nM.

`CCn1c2ccccc2c2cc(S(=O)(=O)NCc3cc(OC)c(OC)c(OC)c3)ccc21` had an IC50 in the data set on CEM (human) of more than 10000 nM.

Consider `CCn1c2ccccc2c2cc(S(=O)(=O)Nc3cc(OC)c(Cl)cc3OC)ccc21`, for which the 50% inhibitory concentration (IC50) with MCF7 [2] turned out to be 67 nM; in the data set with Bel-7402 [3], 135 nM; in data set [4], 90 nM; in the data set with MOLT-3 it was 67 nM; with DU-145 it was 169 nM; in the data set with PC-3, 90 nM. In the data set on CEM (human), the 50% inhibitory concentration (IC50) amounted to 56 nM.

`CCn1c2ccccc2c2cc(S(=O)(=O)Nc3cc(OC)cc(OC)c3)ccc21` displayed a half-inhibitory concentration (IC50) with CEM (human) of 974 nM.

Turning to `CCn1c2ccccc2c2cc(NS(=O)(=O)c3cccc(C#N)c3)ccc21`, the half-maximal inhibitory concentration (IC50) in the data set on CEM (human) stood at 1320 nM.

`COc1cc(NS(=O)(=O)c2ccc3oc4ccccc4c3c2)cc(OC)c1OC` had a 50% inhibitory concentration (IC50) in the data set with CEM (human) of more than 10000 nM.

Regarding `CCn1c2ccccc2c2cc(NS(=O)(=O)c3ccc(OC)cc3[N+](=O)[O-])ccc21`, the IC50 in the data set with CEM (human) is more than 10000 nM.

Regarding `CCn1c2ccccc2c2cc(S(=O)(=O)Nc3ccc(OC)cc3)ccc21`, the half-maximal inhibitory concentration (IC50) in the data set with CEM (human) is more than 10000 nM.

The compound `CCn1c2ccccc2c2cc(NS(=O)(=O)c3cccc(OC)c3)ccc21` showed a concentration for half-maximal inhibition (IC50) in the data set on CEM (human) of 789 nM.
